Experiment [1] concerns the target T1, JNK1/JNK2 (Mus musculus) (UniProt Q91Y86+Q9WTU6). Briefly: Inhibition LPS-induced JNK1/2 phosphorylation at Thr183/[…] in mouse RAW264.7 cells at 20 uM administered 30 mins prior to LPS challenge measured after 30 mins by Western blotting analysis. Type of experiment: cell-based. The essentials:
(§1)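 RAW 264.7 cells pretreated with compound for 30 min, then stimulated with LPS for 30 min. Protein extracts were Western blotted for phosphorylated ERK and JNK (SDS-PAGE, PVDF, ECL detection).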
On the technique in general: In western blotting, separated proteins are transferred to a membrane and probed.

The subject of experiment [2] is RAW264.7. Kind of experiment: Antiinflammatory activity in mouse RAW264.7 cells assessed as inhibition of LPS-induced iNOS mRNA expression at 10 uM after 5 hrs by RT-PCR analysis relative to control. The class given is functional. The essentials:
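RAW 264.7 cells exposed to 1 μg/mL LPS with or without compound for 5 h. Total RNA was analysed by RT-PCR: 25−30 cycles with annealing at 55 °C. Products were separated on 2% agarose gel with SYBR-Safe staining. Experiments in triplicate.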

In experiment [3] the test system is RAW264.7. Kind of experiment: Antiinflammatory activity in mouse RAW264.7 cells assessed as inhibition LPS-induced IL-1beta mRNA expression at 20 uM after 4 hrs by RT-PCR analysis relative to control. Type of experiment: functional. The essentials: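 RAW 264.7 cells stimulated with LPS (1 μg/mL) with or without compound for 4 h. Total RNA was isolated and cytokine mRNA was analysed by RT-PCR: 94 °C 4 min, then 25−30 cycles of 94/55/72 °C for 30 s each, then 72 °C 5 min. Products were run on 2% agarose and stained with SYBR-Safe. Triplicate, representative of three experiments.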

Experiment [4] relates to RAW264.7. Kind of experiment: Antiinflammatory activity in mouse RAW264.7 cells assessed as inhibition of LPS-induced nitric oxide production at 40 uM administered 30 mins prior to LPS challenge measured after 20 hrs by Griess assay relative to control. The class given is functional. In outline: (§2)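 RAW 264.7 cells at 3 × 10^5 cells/mL in phenol red-free 10% FBS DMEM, pretreated for 30 min, then given 1 μg/mL LPS for 20 h. Nitrite in the medium was read by Griess reaction at 540 nm against a sodium nitrite standard curve. % inhibition was calculated versus vehicle control, and IC50 by nonlinear regression. Mean ± SD of triplicates.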

Experiment [5] has as its system RAW264.7. Kind of experiment: Inhibition of LPS-induced NFkappaB transcriptional activity in mouse RAW264.7 cells assessed as […] at 20 uM after 30 mins by Western blotting analysis relative to control. Type of experiment: cell-based. The essentials: (§3)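 Macrophages were exposed to compound for 30 min before LPS stimulation, with proteins extracted 30 min later. Nuclear extracts were prepared in Tris/KCl/NP-40 lysis buffer, then 420 mM NaCl buffer, and the cytosolic fraction was kept for IκB-α. Western blot on PVDF with ECL detection. Tests in triplicate; representative of three separate experiments.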

Experiment [6] has as its system Rattus norvegicus. Briefly: Antiinflammatory activity in rat paw edema model assessed as inhibition of carrageenan-induced COX2 protein expression in paw tissue at 20 mg/kg, po administered 30 mins prior to carrageenan challenge measured after 6 hrs by Western blotting analysis relative to vehicle-treated control. The class given is functional, organism-based. Also noted: dose 20 mg/kg. In outline: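 SD rats received compound orally in 0.5% CMC-Na 30 min before subplantar injection of 0.1 mL 1% carrageenan in saline. Paws were removed at 6 h, homogenized, and iNOS, COX-2 and IL-1β were assessed by Western blot. Triplicate, representative of three experiments.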

In experiment [7] the test system is RAW264.7. Briefly: Antiinflammatory activity in mouse RAW264.7 cells assessed as inhibition of LPS-induced nitric oxide production at 20 uM administered 30 mins prior to LPS challenge measured after 20 hrs by Griess assay relative to control. The class given is functional. The essentials:
as §2
A general note: Griess reagent forms a coloured azo dye with nitrite.

Experiment [8] deals with RAW264.7. Briefly: Inhibition of LPS-induced NFkappaB transcriptional activity in mouse RAW264.7 cells assessed as reduction of phosphorylated IkappaB-alpha level at 20 uM after 30 mins by Western blotting analysis relative to control. The class given is cell-based. The essentials:
as §3

Experiment [9] addresses T1, JNK1/JNK2 (Mus musculus). Kind of experiment: Inhibition LPS-induced JNK1/2 phosphorylation at Thr183/[…] in mouse RAW264.7 cells at 10 uM administered 30 mins prior to LPS challenge measured after 30 mins by Western blotting analysis. Type of experiment: cell-based. In outline:
as §1

The subject of experiment [10] is RAW264.7. Kind of experiment: Antiinflammatory activity in mouse RAW264.7 cells assessed as inhibition LPS-induced IL-1beta protein expression at 20 uM after 4 hrs by Western blotting analysis. Type of experiment: functional. The essentials: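 RAW 264.7 cells stimulated with LPS (1 μg/mL) with or without compound for 4 h. Lysates were resolved by 6−15% SDS-PAGE and blotted to PVDF. Blocked in 5% milk/PBST, primary antibody overnight at 4 °C, secondary antibody 2 h, detected by ECL. Triplicate, representative of three experiments.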

In experiment [11] the test system is Mus musculus. Briefly: Antiinflammatory activity in ICR mouse ear edema model assessed as inhibition of TPA-induced ear edema at 20 mg/kg, po administered 30 mins prior to TPA challenge measured after 4 hrs relative to vehicle-treated control. Type of experiment: functional. The essentials:
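ICR mice (male, 18−20 g, 5 weeks old) dosed orally 30 min before TPA (1.0 μg in 20 μL acetone) was applied to inner and outer surfaces of the right ear. Killed by cervical dislocation after 4 h. Edema taken as the weight of a 5 mm punch biopsy of the right ear over the left. Ear homogenates were Western blotted for iNOS, COX-2 and IL-1β.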

In experiment [12] the target is Transcription factor p65 (Mus musculus) (UniProt Q04207). Briefly: Inhibition of LPS-induced NF-kappaB p65 binding to DNA in mouse RAW264.7 cells at 10 to 40 uM after 1.5 hrs by spectrophotometry in presence of wild type oligonucleotide. Type of experiment: cell-based.

As usually defined, the inhibition in vivo is how much of the control response was suppressed.

Calls of active or inactive are those of the source. The rule behind the calls is not given here. Where only a bound is given, the exact number is not on record here.

T1 sequence (Q91Y86 whole entry, looked up): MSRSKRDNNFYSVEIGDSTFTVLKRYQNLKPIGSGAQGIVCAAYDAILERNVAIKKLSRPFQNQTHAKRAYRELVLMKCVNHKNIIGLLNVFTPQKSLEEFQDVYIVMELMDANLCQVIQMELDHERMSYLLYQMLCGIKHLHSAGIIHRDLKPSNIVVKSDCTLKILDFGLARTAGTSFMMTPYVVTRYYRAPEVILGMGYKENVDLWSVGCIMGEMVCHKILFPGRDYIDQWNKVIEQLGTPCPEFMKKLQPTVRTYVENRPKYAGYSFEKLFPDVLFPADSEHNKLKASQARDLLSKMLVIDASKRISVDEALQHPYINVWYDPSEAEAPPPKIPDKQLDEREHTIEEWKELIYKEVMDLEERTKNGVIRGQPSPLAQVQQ
T1 sequence (Q9WTU6 whole entry, looked up): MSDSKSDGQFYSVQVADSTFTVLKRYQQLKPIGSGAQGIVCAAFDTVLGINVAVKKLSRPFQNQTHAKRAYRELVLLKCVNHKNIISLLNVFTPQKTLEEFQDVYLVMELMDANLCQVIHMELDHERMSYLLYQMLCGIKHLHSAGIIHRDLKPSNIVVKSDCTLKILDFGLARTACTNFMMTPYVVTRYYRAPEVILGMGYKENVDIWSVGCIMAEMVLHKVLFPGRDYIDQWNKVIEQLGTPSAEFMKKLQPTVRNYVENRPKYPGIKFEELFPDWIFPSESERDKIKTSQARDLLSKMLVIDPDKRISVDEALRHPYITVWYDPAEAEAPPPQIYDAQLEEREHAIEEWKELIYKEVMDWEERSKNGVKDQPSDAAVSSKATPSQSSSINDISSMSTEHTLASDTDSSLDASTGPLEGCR
Chain of Transcription factor p65 (Mus musculus) (Q04207 whole entry): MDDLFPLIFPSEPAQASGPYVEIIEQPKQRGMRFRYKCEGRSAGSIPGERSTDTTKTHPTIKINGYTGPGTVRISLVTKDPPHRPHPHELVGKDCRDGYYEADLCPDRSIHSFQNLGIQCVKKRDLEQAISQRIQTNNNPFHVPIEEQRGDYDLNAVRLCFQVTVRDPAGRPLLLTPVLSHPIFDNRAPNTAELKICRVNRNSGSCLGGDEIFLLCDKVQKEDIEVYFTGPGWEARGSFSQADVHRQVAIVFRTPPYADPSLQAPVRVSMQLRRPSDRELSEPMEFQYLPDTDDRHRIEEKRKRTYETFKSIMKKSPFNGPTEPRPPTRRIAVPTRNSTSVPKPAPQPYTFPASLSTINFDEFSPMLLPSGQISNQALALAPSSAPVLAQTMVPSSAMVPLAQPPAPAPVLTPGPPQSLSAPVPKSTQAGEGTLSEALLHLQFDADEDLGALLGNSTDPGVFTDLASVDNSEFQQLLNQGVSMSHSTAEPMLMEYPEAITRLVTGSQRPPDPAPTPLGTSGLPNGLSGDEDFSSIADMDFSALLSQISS

Consider `C=C1C(=O)O[C@@H]2[C@@H]3[C@@]4(C=C[C@@]3(C)[C@]3(C4)C(=O)O[C@@H]4[C@H]5C(C)=CC[C@H]5[C@](C)(O)C[C@H](OC(C)=O)[C@H]43)[C@](C)(O)CC[C@@H]12`, for which the fold change (FC) in experiment [1] was determined as 0.54; in [2], 0.74; in experiment [3], 0.79; in experiment [5] it was 1.85; in experiment [8], 0.55; in [9] it was 0.71. The “fold change (FC)” value in experiment [10] worked out at 0.67. Besides, the “inhibition (INH)” value in experiment [4] was 98%; in experiment [7] it was more than 84%. Moreover, the inhibition entry in [6] and in experiment [9] was “Active” each time. Also, in experiment [11], the inhibition in vivo at 20 mg/kg was found to be 56%. Besides, the inhibition result in experiment [12] is “inactive”.
